# Screening results as filed in PubChem.
# MEKK3 PB1 HTS = modulators (inhibitors or enhancers) of MEK5 binding to human MEKK3 PB1 domain; Q99759; bead-based flow cytometry, Alexa488-MEK5 binding to MEKK3; actives lie on both sides; 0 = blocked by unlabeled MEK5, 100 = vehicle; binding response (% of control), % at 10 µM; 290,000 compounds, 1.4% hits;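 active = binding response more than 3 SD above or below the average of its plate-row segment, actives on both sides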;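 also: Alexa488 bead fluorescence after subtracting the streptavidin-only scavenger bead signal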
# Target sequence (Q99759 whole entry, looked up, the tested form may be a part): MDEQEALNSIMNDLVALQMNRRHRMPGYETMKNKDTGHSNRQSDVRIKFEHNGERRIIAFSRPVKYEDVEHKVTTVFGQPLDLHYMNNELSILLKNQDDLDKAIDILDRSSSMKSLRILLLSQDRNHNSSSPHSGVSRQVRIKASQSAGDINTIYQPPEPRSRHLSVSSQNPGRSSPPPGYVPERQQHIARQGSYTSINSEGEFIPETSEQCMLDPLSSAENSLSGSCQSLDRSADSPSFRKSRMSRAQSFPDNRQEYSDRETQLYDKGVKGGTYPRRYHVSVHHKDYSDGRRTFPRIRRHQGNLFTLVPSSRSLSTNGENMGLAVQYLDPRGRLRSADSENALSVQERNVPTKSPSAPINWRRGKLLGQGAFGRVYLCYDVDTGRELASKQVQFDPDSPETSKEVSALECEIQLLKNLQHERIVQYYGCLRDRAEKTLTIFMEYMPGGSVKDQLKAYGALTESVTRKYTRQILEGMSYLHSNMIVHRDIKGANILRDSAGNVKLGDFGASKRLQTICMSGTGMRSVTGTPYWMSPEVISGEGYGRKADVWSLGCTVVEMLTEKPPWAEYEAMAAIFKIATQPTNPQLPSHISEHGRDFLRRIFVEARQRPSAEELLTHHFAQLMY
# MEKK2mut PB1 HTS = signal of MEK5 binding to mutant human MEKK2 PB1 domain; AID 1530; bead flow cytometry, Alexa488-MEK5 binding to MEKK2 mutant; percent response, % at 10 µM; 290,000 compounds, 0.35% hits; in the data active = percent response above about 24%, passing the limit was not always enough
# ABCB1 block = human ABCB1 inhibition, ABCG2 as counter-screen | inhibition, % at 6.6 µM | P08183 | 190,000 compounds, 0.067% hits | CCRF-Adr cells, JC-1 efflux, flow cytometry | AID 1326; in the data active = inhibition above about 40%;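 also: higher value means more JC-1 retained so stronger ABCB1 efflux block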
# MEKK2wt PB1 HTS = raises or lowers MEK5 binding to wildtype human MEKK2 PB1 domain. bead flow cytometry, Alexa488-MEK5 binding to MEKK2 WT; actives lie on both sides. Q9Y2U5. 290,000 compounds, 1.1% hits. binding response (% of control), % at 10 µM; in the data active = binding response below about 67% or above about 130%
# ABCG2 inh = human ABCG2 inhibition, ABCB1 as counter-screen; inhibition, % at 6.6 µM; Q9UNQ0; 190,000 compounds, 0.1% hits; IgMXP3 cells, JC-1 efflux, flow cytometry; AID 1325;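 active = inhibition above 80%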
#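 System: two drug-resistant human cell lines, ABCG2 and ABCB1; controls: nicardipine high and DMSO low controls; times: 10 min exposure at 25 °C with rotation, no wash; detection: flow cytometry of retained JC-1 fluorescence; read-out basis: percent efflux inhibition, scaled nicardipine 100% to DMSO 0%; doses: one concentration, 6.6 µM final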
# MEKK2wt confirm = raises or lowers MEK5 binding to wildtype human MEKK2, retest; binding response (% of control), % at 10 µM; shares compounds with MEKK3 PB1 HTS; bead flow cytometry, Alexa488-MEK5 binding to MEKK2 WT; actives lie on both sides; 5,900 compounds, 2.4% hits; in the data active = binding response below about 16% or above about 210%; inactive = in between
# MEKK2mut-MEK5 = signal of MEK5 binding to mutant human MEKK2, retest; shares compounds with MEKK3 PB1 HTS; AID 1893; bead flow cytometry, Alexa488-MEK5 binding to MEKK2 mutant; percent response, % at 10 µM; 5,900 compounds, 2% hits; in the data active = percent response mostly above about 71%, no sharp cut-off; inactive = mostly below about 38%;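 also: higher means compound restores mutant binding toward wildtype level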
# MEKK3 confirm = MEKK3-MEK5 PB1 inhibition, single concentration confirmation. binding response (% of control), % at 10 µM. bead flow cytometry, Alexa488-MEK5 binding to MEKK3; active compounds read low. 5,900 compounds, 1.8% hits. AID 1894. shares compounds with MEKK3 PB1 HTS;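 active = binding response below 72% of control, or above a set upper limit, though filed actives all read lower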;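 also: lower values mean stronger disruption of MEK5 binding to MEKK3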
# A number is an active result; i = inactive; nt = no result shown; [ ] = remark or other dose. The list is not random: actives were taken first. Their share in the collection is about 2.3%.
SMILES,MEKK3 PB1 HTS,MEKK2mut PB1 HTS,ABCB1 block,MEKK2wt PB1 HTS,ABCG2 inh,MEKK2wt confirm,MEKK2mut-MEK5,MEKK3 confirm
CC(=O)C1=C(C)NC(SCC(N)=O)=C(C#N)C1c1sccc1C (configuration not stated),76.0[inhibitor],i,i,i,i,i,i,i
C=CCn1c(SCC(=O)c2c(N)n(C)c(=O)n(C)c2=O)nnc1-c1ccncc1,i,i,i,i,i,nt,nt,nt
CCN(CC)CCn1c(SCC(=O)Nc2cccc(OC)c2)nc2c(sc3ccccc32)c1=O,i,i,i,174,i,i,i,i
COc1ccc(OCC(=O)Nc2ccccc2OC)cc1,i,i,i,i,i,nt,nt,nt
CCNc1c2c3c(cccc3n(C)c1=O)C(=O)c1ccccc1-2,i,i,i,i,i,nt,nt,nt
COc1ccc(-c2ccc(/C=C3/C(=N)N4C=CSC4=NC3=O)o2)c([N+](=O)[O-])c1,134,i,i,i,i,i,i,i
CN1CCN(CC(O)COc2ccc(C34CC5CC(CC(C5)C3)C4)cc2)CC1 (configuration not stated),i,56,i,235,i,i,81,i
CN(C)CCCN(C(=O)c1ccc(S(=O)(=O)N2CCCCCC2)cc1)c1nc2c(F)cccc2s1,i,i,nt,134,nt,i,i,i
Cn1c(=O)c2c(ncn2CC(=O)N2CCN(C(=O)c3ccco3)CC2)n(C)c1=O,i,i,i,50[inhibitor],i,i,i,i
NC(=O)c1ccc(NC(=O)C#Cc2ccccc2)cc1,i,i,nt,i,nt,nt,nt,nt
COc1ccc2[nH]c(C)c(-c3csc(N)n3)c2c1,i,27.0,nt,i,nt,i,i,i
CC(=O)c1cccc(NC(=O)c2cc(S(=O)(=O)N3CCOCC3)cs2)c1,i,i,nt,i,nt,nt,nt,nt
CC(C)Oc1cc(C(=O)NC2CCCCC2)c2ccccc2n1,i,i,nt,i,nt,nt,nt,nt
Brc1cnc2nc(SC/C=C/c3ccccc3)[nH]c2c1,i,i,nt,i,nt,nt,nt,nt
COC(=O)CC1C(=O)NCCN1C(=O)Nc1ccc(Cl)cc1 (configuration not stated),i,i,i,2.0[inhibitor],i,i,i,i
O=C(Nc1ccc2nc3n(c(=O)c2c1)CCCCC3)C(=O)N1CCN(c2ccccc2)CC1,i,i,nt,i,nt,nt,nt,nt
Nc1ccc2nc(SCC(=O)Nc3ccc(N4CCOCC4)c(Cl)c3)sc2c1,135,i,i,i,i,i,i,i
Cc1ccc(S(=O)(=O)N(CC(=O)Nc2ccc(Cl)c([N+](=O)[O-])c2)C2CCCCC2)cc1,i,i,i,146.0,i,i,i,i
CCOC(=O)CNC(=O)CSc1nc(-c2ccccc2)ns1,i,i,i,i,i,nt,nt,nt
CSc1ccc(NC(=O)NCCN2CCc3ccccc3C2)cc1,49[inhibitor],i,i,i,i,i,i,i
COc1ccc([N+](=O)[O-])cc1/C=N/NC(=O)CNC(=O)c1cccc(F)c1,i,i,i,i,i,nt,nt,nt
Cc1ccc(NC(=O)Cn2c(O)c(N=NC(N)=S)c3ccccc32)cc1,i,i,nt,i,nt,nt,nt,nt
CCN(CC)S(=O)(=O)c1cccc(-c2nnc(SCC(=O)NC)n2N)c1,6.0[inhibitor],i,i,7.0[inhibitor],i,i,i,i
CCCC(=O)c1ccc(O)cc1O,i,i,nt,i,nt,nt,nt,nt
CCN(CC)CCNC(=O)c1cc2c(-c3ccc(Cl)cc3)nn(C)c2s1,i,i,i,191.0,i,i,i,i
SMILES,MEKK3 PB1 HTS,MEKK2mut PB1 HTS,ABCB1 block,MEKK2wt PB1 HTS,ABCG2 inh,MEKK2wt confirm,MEKK2mut-MEK5,MEKK3 confirm
C=CCSC1=C(C#N)C(c2ccccc2OCC)CC(=O)N1 (configuration not stated),0.0[inhibitor],i,i,-8.0[inhibitor],i,i,i,i
O=C(C[n+]1cc(-c2ccccc2)n2c1CCC2)Nc1nc(-c2ccccc2)cs1,i,i,i,166,i,i,i,i
Cc1ccc(-c2ccc(SCC(=O)c3ccccc3)nn2)cc1,i,i,i,63[inhibitor],i,i,i,i
CC12CN3CC(C)(CN(C1)C3c1ccc(F)cc1)C2 (configuration not stated),130,i,i,i,i,i,i,i
Cc1cc(-c2csc(N)n2)c(C)n1C,i,i,i,i,i,nt,nt,nt
O/N=C/c1ccc(-c2cc(Cl)ccc2Cl)o1,i,i,i,i,i,nt,nt,nt
Cc1ccc2nc3c(c(Nc4cccc(O)c4)c2c1)CCC3,i,i,nt,i,nt,nt,nt,nt
CC(C)(C)NC(=O)CN(Cc1ccccc1)S(=O)(=O)c1ccccc1,i,i,nt,i,nt,nt,nt,nt
COc1ccc(CCN2CC(C(=O)N(C)Cc3ccc(C)o3)CCC2=O)cc1 (configuration not stated),i,i,nt,i,nt,nt,nt,nt
O=C(O)CC/C(=N/Nc1ccc([N+](=O)[O-])cc1)C(=O)O,75[inhibitor],i,nt,i,nt,i,i,i
Cc1cccc(-c2nsc(SCC(=O)Nc3cc(C)on3)n2)c1,i,i,i,i,i,nt,nt,nt
CN(C)CCN(C(=O)c1ccc(S(=O)(=O)N2CCCC2)cc1)c1nc2ccc(Br)cc2s1,i,i,nt,138,nt,i,i,i
Cc1ccc(NC(=O)NCC2CCN(Cc3cccc(Cl)c3)CC2)cc1Cl,i,i,i,182,i,i,i,i
CCC(C(=O)NC1CCCCC1)n1c2ccccc2c2nc(=O)cc(C)n21 (configuration not stated),i,i,nt,i,nt,nt,nt,nt
COc1ccc(C2=NOC(C)(c3nnc(-c4ccc(F)cc4)o3)C2)cc1 (configuration not stated),81[inhibitor],i,nt,i,nt,i,i,i
Cc1ccc2[nH]c(CNC(=O)c3ccccc3F)cc2c1,i,i,nt,i,nt,nt,nt,nt
O=c1c(/C=C(\O)c2ccc(F)cc2)nc2ccccc2n1-c1ccccc1,i,i,i,45[inhibitor],i,i,i,i
COc1ccc(NC(=O)COc2nsnc2N2CCCCC2)cc1,27.0[inhibitor],i,i,44.0[inhibitor],i,i,i,i
O=C(CCCc1c[nH]c2ccccc12)NCc1cccs1,i,i,i,i,i,nt,nt,nt
Cc1nc(Nc2nc(CSc3nc4ccccc4[nH]3)cc(=O)[nH]2)nc2ccccc12,i,i,i,i,i,nt,nt,nt
CCNC(=O)N(CCOC)CC1CCCN(C2Cc3ccccc3C2)C1 (configuration not stated),i,i,nt,i,nt,nt,nt,nt
COc1ccc(CCNC(=O)CS(=O)(=O)c2cn(CC(=O)N(C(C)C)C(C)C)c3ccccc23)cc1OC,i,i,nt,i,nt,nt,nt,nt
COc1ccccc1N1CCN(CCCNC(=O)Nc2ccccc2C)CC1,i,29,i,i,i,i,i,i
CCCC(=O)Nc1ccc2nc(SCC(=O)Nc3ccc(N4CCOCC4)c(Cl)c3)sc2c1,nt,nt,i,nt,i,nt,nt,nt
